Scp1 inh: Scp-1 (human) phosphatase inhibition | Recombinant Scp1, phosphopeptide, malachite green phosphate absorbance | inhibition, % at 20 µM | 340,000 compounds, 0.88% hits;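 active means inhibition above about 50% at 20 µM, limit read from the data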;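 further: plate controls were DMSO wells with enzyme for no effect and wells lacking enzyme for full effect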
Target sequence (Q9GZU7 76-261 limits assumed): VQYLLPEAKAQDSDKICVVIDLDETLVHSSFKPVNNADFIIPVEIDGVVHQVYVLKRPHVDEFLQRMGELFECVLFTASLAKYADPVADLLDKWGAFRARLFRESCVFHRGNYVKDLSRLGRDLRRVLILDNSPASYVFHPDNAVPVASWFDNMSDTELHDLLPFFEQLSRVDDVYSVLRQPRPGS
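Test system: SCP-1 phosphatase catalytic domain, residues 76-261 | Compound dosing: One concentration, 20 µM, with 1.0% DMSO | Schedule: 45 min room-temperature reaction, 5 min colour, 30 min stabiliser | Detection: Absorbance at 630 nm | Read-out basis: % inhibition of SCP-1 phosphate liberation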
STEP block: blocks human striatal-enriched tyrosine phosphatase; P54829; AID 588621; recombinant STEP, OMFP fluorogenic substrate, fluorescence; 360,000 compounds, 0.25% hits; inhibition, % at 20 µM;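 active means inhibition at 20 µM, scaled per plate between control wells, above about 37%, limit read from the data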;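 further: 0% = DMSO with enzyme and substrate and 100% = substrate only without enzyme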
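Material: STEP (striatal-enriched tyrosine phosphatase) enzyme, cell-free | Medium: 50 mM Bis-Tris pH 6.0 with 2.5 mM DTT and 0.005% Tween 20 | Read-out: Percent inhibition scaled to no-enzyme and uninhibited-enzyme controls, plate-pattern corrected | Signal: Fluorescence read at 480 nm ex / 540 nm em | Times: 20 min reaction, room temperature, in the dark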
CASP6 VEID inh: caspase-6 (human) enzyme inhibition; purified caspase-6, Z-VEID-R110 cleavage fluorescence; inhibition, % at 12.5 µM; 350,000 compounds, 0.53% hits; AID 686996;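 active means mean inhibition across replicates at least about 35%, with every replicate also reaching that limit, limit read from the data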;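 further: 0% = median of neutral control wells and 100% = no fluorescence left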
Target sequence (P55212 24-179 limits assumed): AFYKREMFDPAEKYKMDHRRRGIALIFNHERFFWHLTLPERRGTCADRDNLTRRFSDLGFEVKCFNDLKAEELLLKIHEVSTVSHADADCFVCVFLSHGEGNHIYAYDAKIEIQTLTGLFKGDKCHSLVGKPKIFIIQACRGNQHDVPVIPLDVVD
Target sequence (P55212 194-293 limits assumed): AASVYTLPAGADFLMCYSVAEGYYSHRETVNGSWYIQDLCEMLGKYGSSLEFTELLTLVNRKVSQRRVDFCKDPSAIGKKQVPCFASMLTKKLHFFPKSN
SUMO1-SIM PPI: modulators of human SUMO1-mediated protein-protein interactions | SUMO1 binding to a labelled peptide, TR-FRET, 1 h | inhibition, % at 20 µM | 360,000 compounds, 0.33% hits; in the data active means inhibition above about 37%
Target sequence (P63165 whole entry, looked up): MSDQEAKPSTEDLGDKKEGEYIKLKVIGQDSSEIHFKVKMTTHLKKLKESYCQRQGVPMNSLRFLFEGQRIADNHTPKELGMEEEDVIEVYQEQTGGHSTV
LMPTP block: blocks human LMPTP phosphatase | recombinant LMPTP-A, OMFP fluorogenic substrate, fluorescence intensity | inhibition, % at 20 µM | 360,000 compounds, 0.22% hits;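 active means compounds that cut the enzyme signal by at least half of the control window in the single-dose screen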;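 further: plate controls were DMSO wells with enzyme plus substrate for no effect and substrate without enzyme for full effect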
Target sequence (P24666 whole entry, looked up): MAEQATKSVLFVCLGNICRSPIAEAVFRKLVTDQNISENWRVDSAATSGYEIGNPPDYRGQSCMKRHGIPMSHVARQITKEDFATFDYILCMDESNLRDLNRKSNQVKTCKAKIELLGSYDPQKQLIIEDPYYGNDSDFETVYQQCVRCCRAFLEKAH
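Test system: LMPTP-A phosphatase enzyme. Amount: LMPTP-A at 0.625 nM final in the reaction. Reagent: OMFP substrate, 400 µM final. Times: 50 min at room temperature. Signal: endpoint fluorescence intensity from OMFP dephosphorylation. Read-out basis: % inhibition. Benchmarks: no-enzyme and uninhibited controls.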
DNMT1 block: blocks human DNA methyltransferase DNMT1; P26358; 360,000 compounds, 0.83% hits; DNMT1 molecular beacon, Hinp1I cleavage, fluorescence; inhibition (reported as % activation of signal), % at 10 µM; in the data active means inhibition above about 50%
Scp-1 conf: Scp-1 (human) inhibition, single-dose confirmed. 2,500 compounds, 61% hits. inhibition, % at 20 µM. shares compounds with Scp1 inh. recombinant SCP-1 catalytic domain, phosphate release, malachite green absorbance;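 further: plate controls were DMSO with enzyme for no effect and buffer wells lacking enzyme for full effect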
MG interference: colorimetric interference in Scp-1 counter-screen | Colorimetric interference counterscreen, malachite green absorbance 630 nm | 2,500 tested, under 10 active | apparent inhibition (interference), % at 20 µM | shares compounds with Scp1 inh;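 further: compounds added after enzyme reaction finished so only phosphate colour detection is probed; plate controls were DMSO wells with completed Scp-1 reaction for no effect and substrate wells lacking enzyme for full effect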
Scp-1 Tm shift: binds human Scp-1, shifting its melting temperature; shares compounds with Scp1 inh; Recombinant SCP1, Sypro Orange thermal shift Tm; thermal shift relative to vanadate control, % at 40 µM; 1,500 compounds, 25% hits; AID 540329;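 active means substances whose mean melting-temperature shift, as a percentage of the reference inhibitor's shift, reaches about 5.3%, limit read from the data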;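 further: 0% = Tm of DMSO wells and 100% = Tm with sodium orthovanadate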
* = called active by the depositor; nt = no result given. Shown are actives, neighbours in structure and some others; about 1.7% of the full set was active somewhere.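 How the source made its calls, unless noted: active means inhibition of at least 30% at 20 µM; inactive means the rest.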

SMILES	Scp1 inh	STEP block	CASP6 VEID inh	SUMO1-SIM PPI	LMPTP block	DNMT1 block	Scp-1 conf	MG interference	Scp-1 Tm shift
CCOC(=O)C(C(=O)NCCCN1CCOCC1)C1CCCCC1 (stereo not given)	-9.1	1.9	nt	4.9	-0.7	3.5	nt	nt	nt
COCCN1C(=NCCCOC(C)C)N[C@@H](c2ccccc2)C(C(=O)OC)=C1C	54.6*	-2.1	nt	2.0	-2.3	3.0	nt	nt	nt
Cc1ccc(C)c(NC(=O)COc2coc(CN3CCc4ccccc43)cc2=O)c1	3.1	6.7	-1.1	-2.3	2.9	-0.3	nt	nt	nt
N#C/C(=C/c1ccccc1OCc1ccc(F)cc1)c1ccc(C(=O)O)cc1	64.7*	1.7	8.1	-7.2	0.5	-8.5	6.7	-21.3	nt
O=C(O)c1cccc2c1/C(=N/Nc1ccc([N+](=O)[O-])cc1[N+](=O)[O-])c1ccccc1-2	85.6*	17.2	nt	-4.4	12.6	-2.7	56.5*	-14.5	12.0*
C[C@@H]1CN([C@H](C)CO)C(=O)c2cc(NC(=O)Nc3ccc4c(c3)OCO4)ccc2O[C@@H]1CN(C)C(=O)Nc1cccc2ccccc12	nt	nt	-0.5	nt	nt	nt	nt	nt	nt
CCOc1cc2[nH]c(=S)n(Cc3ccc(C(=O)NCCCN(CC)CC)cc3)c(=O)c2cc1OCC	59.1*	-1.1	-20.4	11.3	-0.1	-0.8	-13.1	-10.9	nt
O=C(Nc1ccc(S(=O)(=O)Nc2nccs2)cc1)c1ccc(=O)[nH]c1	70.0*	-2.3	nt	32.1	5.5	-1.0	60.2*	-12.0	8.9*
C[C@@H]1O[C@@H](OC[C@H]2O[C@@H](Oc3cc(O)c4c(=O)cc(-c5ccc(O)c(O)c5)oc4c3)[C@H](O)[C@@H](O)[C@@H]2O)[C@H](O)[C@H](O)[C@H]1O	-8.1	3.3	nt	-20.2	2.7	8.1	nt	nt	nt
CN(C)C(=O)COC(=O)c1ccc(S(=O)(=O)NCc2ccco2)cc1	75.1*	5.0	24.4	5.1	-1.0	43.8	54.4*	-10.1	-16.1
COc1ccc(CCNC(=O)c2ccc3c(=O)n(Cc4ccco4)c(=S)[nH]c3c2)cc1OC	58.2*	3.9	4.6	10.7	3.5	-7.1	-14.1	-16.7	nt
CCCCn1c(SCC(=O)NCc2ccco2)nnc1-c1ccco1	0.0	-0.5	nt	3.0	0.0	0.2	nt	nt	nt
O=C(O)c1cccc(N2C(=O)C3CC=C(Cl)CC3C2=O)c1 (stereo not given)	109.1*	0.3	66.6*	13.0	-0.8	41.9	57.4*	-20.0	-23.1
COc1cc(/C=C(\C#N)C(=O)Nc2cccc(C(=O)O)c2)ccc1OCc1ccc(F)cc1	55.7*	1.8	5.4	8.9	0.9	3.0	26.8	-26.6	nt
CS(=O)(=O)N(CC(=O)N1CCCCCC1)c1ccc(Cl)cc1	59.4*	0.4	-0.4	0.6	-2.8	-5.2	-0.4	-5.2	nt
NNC(=O)CNC(c1ccccc1)c1cc(Br)ccc1NC(=O)c1cccc(Cl)c1 (stereo not given)	-4.6	1.1	-0.9	0.3	1.0	-0.7	nt	nt	nt
CNc1cc(C)c(C#N)c2nc3ccccc3n12	-2.2	-1.3	0.0	5.3	1.1	14.5	nt	nt	nt
O=C(Nc1ccc2ncccc2c1)c1ccccc1Cl	56.7*	-3.6	1.8	-0.6	-2.5	2.7	5.4	-10.7	nt
C[N+](C)(C)CC/C=C1/c2ccccc2CSc2ccccc21	76.9*	1.6	nt	2.8	0.1	-2.6	82.1*	-13.1	-4.3
O=C(NCC1CCCO1)c1ccc2c(c1)N(Cc1ccc(F)cc1Cl)C(=O)CS2 (stereo not given)	-7.4	-1.7	-0.1	3.6	-0.6	-0.9	nt	nt	nt
CCCCn1c(=O)[nH]c2nc3cc(N)ccc3nc2c1=O	-5.1	-77.1	-0.8	-19.5	-3.0	54.1*	nt	nt	nt
CCN1C(=O)[C@@H]2[C@@H](c3ccc(SC4CCCCC4)c(OC)c3)N3CCCC[C@@]3(C(=O)OC)[C@@H]2C1=O	52.9*	-1.3	0.0	-6.0	3.1	-17.6	-2.1	-6.8	nt
COc1ccc(N2CC(NS(=O)(=O)c3ccc(F)cc3)CC2=O)cc1 (stereo not given)	-4.9	-0.8	-3.4	0.0	-0.4	-1.7	-8.4	-10.6	nt
Cc1cccc(NC(=O)CN2C(=O)S/C(=C\c3cccn3-c3cccc(C(=O)O)c3)C2=O)c1	70.1*	11.2	28.2	-5.8	3.6	26.0	71.1*	-6.2	11.3*
COc1ccc(NC(=O)c2cc(OC)c(OC)cc2OC)c(S(=O)(=O)N2CCOCC2)c1	-1.6	5.6	nt	8.2	0.9	-3.8	nt	nt	nt
SMILES	Scp1 inh	STEP block	CASP6 VEID inh	SUMO1-SIM PPI	LMPTP block	DNMT1 block	Scp-1 conf	MG interference	Scp-1 Tm shift
Cc1ccc(C)c(NC(=O)CN(C)C(=O)c2cc(-c3cccs3)nn2-c2ccccc2)c1	56.4*	1.3	1.2	1.2	2.7	-4.2	-9.0	-8.5	nt
Cn1c2ccccc2c(=O)c2ccc(C#Cc3ccccn3)cc21	21.7	nt	1.1	nt	nt	nt	nt	nt	nt
COc1ccc(N2CCCC2)c(NC(=O)COc2ccccc2)c1	-3.0	3.4	-2.8	1.4	6.2	-0.5	nt	nt	nt
O=C(Nc1ccccc1N1CCOCC1)c1cccc(S(=O)(=O)Nc2ccccc2F)c1	-2.2	-0.9	2.7	4.5	-0.7	0.8	nt	nt	nt
N/C(=N\NC(=O)c1cccc(F)c1)c1cc2ccccc2oc1=O	52.7*	12.8	12.8	-23.5	0.4	3.1	72.4*	-17.0	-1.6
O=[N+]([O-])c1cc(Cl)c2cccnc2c1O	-5.3	4.4	nt	-32.0	48.7	-4.5	nt	nt	nt
COc1ccc(/C=C/C(=O)OCC(=O)NC2CCCCCCC2)cc1	-6.8	2.5	4.2	-5.3	1.6	-1.9	nt	nt	nt
CC(=O)COc1coc(CN2CCN(c3ccc(F)cc3)CC2)cc1=O	50.7*	-2.9	2.2	3.4	-0.3	-1.0	-5.9	-7.6	nt
CCOc1cc(/C=C(\C#N)C(=O)Nc2cccc(C(=O)O)c2)cc(Br)c1OC(=O)c1ccc(OC)cc1	-3.8	-5.0	10.9	14.3	0.3	11.6	nt	nt	nt
COc1ccc(CNC(=O)C(OC(=O)c2ccco2)c2ccccc2F)cc1 (stereo not given)	56.9*	0.5	nt	0.6	-1.0	-0.5	-16.6	-13.4	nt
CC(=O)c1ccc(N=Nc2ccc(C)cc2)cc1	-10.7	-1.6	-0.1	-16.9	0.5	-3.1	nt	nt	nt
O=C(O)C/C(=C\c1ccc2c(c1)OCO2)c1nc2ccccc2s1	-7.2	-2.5	3.8	-7.6	-1.7	0.1	nt	nt	nt

Bioassay records: PubChem, several laboratories
